Activity, inhibition in vivo and UI data for 24 compounds are collected here from ChEMBL document CHEMBL1158348, “Aroylpropionic acid based 2,5-disubstituted-1,3,4-oxadiazoles: synthesis and their anti-inflammatory and analgesic activities” (Eur J Med Chem, 2009).

As a reminder, the inhibition in vivo is the relative decrease from the control value, in per cent.

The test system of data set [1] is Gastric mucosa. Description: Inhibition of lipid peroxidation assessed as malondialdehyde level per 100 mg of gastric mucosa isolated from po dosed Wistar rat treated dose equivalent to 60 mg/kg equivalent to ibuprofen by UV spectrophotometry. In kind it is functional. Summed up:
(§1)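 Rats 150–200 g, groups of six, fasted 8 h, then given a single oral dose and killed 17 h later with food and water available. Gastric mucosa scraped, 100 mg homogenised in ice-cold 1.15% KCl. SDS, pH 3.5 acetate buffer and 0.8% TBA added, heated at 95 °C for 60 min. Extracted with n-butanol/pyridine 15:1, A532 read; MDA in nmol/100 mg tissue.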

Data set [2] deals with Rattus norvegicus. The data set can be described thus: Antiinflammatory activity in po dosed Wistar rat assessed as inhibition of carrageenan-induced paw odema at dose equivalent to 20 mg/kg of ibuprofen pretreated 30 mins pre-carrageenan challenge measured after 2 hrs. The data set is classed as functional. Summed up:
(§2)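 Rats 150–200 g, groups of six. Drug given orally as a suspension in 0.5% w/v aqueous sodium CMC; control group untreated. 30 min later, 0.1 mL of 1% carrageenan injected sub-plantar into the left hind paw. Paw volume measured by plethysmometer before treatment (V0) and at intervals (Vt). Inhibition computed from (Vt−V0) of treated vs control. Values are mean ± S.E.M.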
Background: Carrageenan injected into the paw causes an acute inflammation.

In data set [3] the test system is Rattus norvegicus. The data set can be described thus: Gastrointestinal toxicity in po dosed Wistar rat assessed ulcer index at dose equivalent to 60 mg/kg of ibuprofen after 17 hrs. The data set is classed as organism-based. More on the design: dose 60 mg/kg, route oral. The note with it: in vivo. In short, it runs like this: (§3)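 Wistar rats (150–200 g), groups of six, fasted 8 h, then given a single oral dose (60 mg kg-1 ibuprofen or molar equivalent of test compound; control received vehicle only). Sacrificed 17 h later with food and water available. Gastric mucosa examined under 4× binocular magnifier, scored 0–4 by lesion/ulcer number and size. Severity index = treated group mean score minus control mean score.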

Data set [4] concerns Mus musculus. The data set can be described thus: Analgesic activity in po dosed Swiss albino mouse assessed as inhibition of acetic acid-induced writhing response at dose equivalent to 20 mg/kg of ibuprofen pretreated 3 hrs before acetic acid challenge. The data set is classed as functional. Set-up: scale not given: the % may be the effect or the level left. Summed up: (§4)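 Mice 25–30 g of either sex, groups of six. Drug given orally as a suspension in 0.5% w/v aqueous sodium CMC, 3 h before 1% v/v acetic acid i.p. at 1 mL per 100 g body weight. Writhings counted over 10 min. Protection (%) = 100 − (test/control writhings × 100). Values are mean ± S.E.M., with ANOVA then t-test.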

In data set [5] the test system is Rattus norvegicus. The data set can be described thus: Antiinflammatory activity in po dosed Wistar rat assessed as inhibition of carrageenan-induced paw odema at dose equivalent to 20 mg/kg of ibuprofen pretreated 30 mins pre-carrageenan challenge measured after 3 hrs. The data set is classed as functional. Summed up: as §2
For data set [6], the system named is Rattus norvegicus. The data set can be described thus: Antiinflammatory activity in Wistar rat assessed as inhibition of carrageenan-induced paw odema at 20 mg/kg, po pretreated 30 mins pre-carrageenan challenge measured after 2 hrs. The data set is classed as functional. In short, it runs like this:
as §2

The subject of data set [7] is Gastric mucosa. The data set can be described thus: Inhibition of lipid peroxidation assessed as malondialdehyde level per 100 mg of gastric mucosa isolated from Wistar rat treated 60 mg/kg, po by UV spectrophotometry. In kind it is functional. In short, it runs like this:
as §1

Data set [8] has as its system Rattus norvegicus. Description: Antiinflammatory activity in Wistar rat assessed as inhibition of carrageenan-induced paw odema at 20 mg/kg, po pretreated 30 mins pre-carrageenan challenge measured after 4 hrs. In kind it is functional. Summed up:
as §2

For data set [9], the system named is Rattus norvegicus. Description: Antiinflammatory activity in Wistar rat assessed as inhibition of carrageenan-induced paw odema at 20 mg/kg, po pretreated 30 mins pre-carrageenan challenge measured after 8 hrs. The data set is classed as functional. Summed up: as §2
Data set [10] deals with Rattus norvegicus. The data set can be described thus: Gastrointestinal toxicity in Wistar rat assessed ulcer index at 60 mg/kg, po after 17 hrs. The note with it: in vivo. The data set is classed as organism-based. More on the design: dose 60 mg/kg, route oral. Summed up: as §3
Data set [11] concerns Rattus norvegicus. Description: Antiinflammatory activity in Wistar rat assessed as inhibition of carrageenan-induced paw odema at 20 mg/kg, po pretreated 30 mins pre-carrageenan challenge measured after 3 hrs. The data set is classed as functional. In short, it runs like this:
as §2

Data set [12] deals with Mus musculus. The data set can be described thus: Analgesic activity in Swiss albino mouse assessed as inhibition of acetic acid-induced writhing response at 20 mg/kg, po pretreated 3 hrs before acetic acid challenge. The data set is classed as functional. More on the design: scale not given: the % may be the effect or the level left. In short, it runs like this:
as §4
Background: In writhing tests, fewer writhes than in controls are read as antinociception.

Consider `Cc1ccc(C(=O)CCc2nnc(-c3ccc(Cl)cc3)o2)cc1`, for which the results for the Activity in the data set on Gastric mucosa [1] and in the data set with Mus musculus [4] were 4.25 nmol and 58.89%, respectively. The inhibition in vivo with Rattus norvegicus [2] amounted to 62.7%; in the data set with Rattus norvegicus [5], 81.5%. Further, the UI with Rattus norvegicus [3] stood at 0.98.

With `Cc1ccc(C(=O)CCc2nnc(-c3ccc([N+](=O)[O-])cc3)o2)cc1`, the figures for the Activity with Gastric mucosa [1] and in the data set with Mus musculus [4] were 3.95 nmol and 53.43%, respectively. Also, the inhibition in vivo in the data set on Rattus norvegicus [2] came out at 52%; in the data set with Rattus norvegicus [5], 60.5%. Further, the UI in the data set with Rattus norvegicus [3] is on record as 0.95.

With `Cc1ccc(C(=O)CCc2nnc(COc3ccccc3)o2)cc1`, the inhibition in vivo amounted to 25.3% in the data set with Rattus norvegicus [2] and 42% with Rattus norvegicus [5].

Regarding `Cc1ccc(C(=O)CCc2nnc(Cc3ccccc3)o2)c(C)c1`, the results for the inhibition in vivo in the data set on Rattus norvegicus [2] and in the data set on Rattus norvegicus [5] were 25.3% and 50%, respectively.

For `O=C(CCc1nnc(-c2ccccc2Cl)o1)c1ccccc1`, the inhibition in vivo in the data set on Rattus norvegicus [2] is 26.9%; in the data set on Rattus norvegicus [5], 35.8%.

In the case of `O=C(CCc1nnc(-c2ccc([N+](=O)[O-])cc2)o1)c1ccccc1`, the Activity is 4.95 nmol in the data set with Gastric mucosa [1] and 58.2% with Mus musculus [4]. Moreover, the inhibition in vivo is 40.9% with Rattus norvegicus [2] and 62.7% in the data set on Rattus norvegicus [5]. Further, in the data set on Rattus norvegicus [3], the UI is reported as 0.98.

As for `COc1ccc(-c2nnc(CCC(=O)c3ccc(C)cc3C)o2)cc1`, the Activity in the data set with Gastric mucosa [1] turned out to be 3.79 nmol; in the data set on Mus musculus [4], 66.25%. In addition, the inhibition in vivo was found to be 62.7% in the data set with Rattus norvegicus [2] and 88.9% with Rattus norvegicus [5]. Moreover, in the data set with Rattus norvegicus [3], the UI came out at 0.65.

Regarding `Cc1ccc(C(=O)CCc2nnc(Cc3ccccc3)o2)cc1`, the inhibition in vivo turned out to be 24.7% in the data set with Rattus norvegicus [2] and 51.9% with Rattus norvegicus [5].

On to `Cc1ccc(C(=O)CCc2nnc(-c3ccccc3Cl)o2)cc1`, for which the inhibition in vivo in the data set with Rattus norvegicus [2] is 36.2%; in the data set on Rattus norvegicus [5], 57.3%.

For `Cc1ccc(C(=O)CCc2nnc(COc3ccccc3)o2)c(C)c1`, the inhibition in vivo in the data set on Rattus norvegicus [2] is 27.6%; with Rattus norvegicus [5], 45.7%.

Turning to `Cc1ccc(C(=O)CCc2nnc(-c3ccc([N+](=O)[O-])cc3)o2)c(C)c1`, the Activity in the data set on Gastric mucosa [1] was 4.42 nmol; in the data set with Mus musculus [4], 47.2%. In addition, the inhibition in vivo is 40% in the data set on Rattus norvegicus [2] and 69.1% in the data set on Rattus norvegicus [5]. Further, in the data set with Rattus norvegicus [3], the UI was determined as 0.87.

`Cc1ccc(C(=O)CCc2nnc(-c3ccccc3)o2)c(C)c1`: the inhibition in vivo with Rattus norvegicus [2] worked out at 36%; in the data set on Rattus norvegicus [5], 58%.

On to `O=C(CCc1nnc(COc2ccc3ccccc3c2)o1)c1ccccc1`, for which the values for the inhibition in vivo with Rattus norvegicus [2] and in the data set with Rattus norvegicus [5] were 29.8% and 51%, respectively.

As to `Cc1ccc(C(=O)CCc2nnc(-c3ccccc3Cl)o2)c(C)c1`, the Activity with Gastric mucosa [1] is listed as 4.15 nmol; with Mus musculus [4], 56.8%. Further, the inhibition in vivo was 33.5% in the data set on Rattus norvegicus [2] and 60.5% in the data set with Rattus norvegicus [5]. Besides, in the data set with Rattus norvegicus [3], the UI is given as 0.89.

For the compound `COc1ccc(-c2nnc(CCC(=O)c3ccc(C)cc3)o2)cc1OC`, the Activity with Gastric mucosa [1] is reported as 3.85 nmol; in the data set on Mus musculus [4], 62.39%. Besides, the inhibition in vivo in the data set on Rattus norvegicus [2] was 53.3%; in the data set with Rattus norvegicus [5], 72.6%. Further, the UI in the data set with Rattus norvegicus [3] came out at 0.87.

`COc1ccc(-c2nnc(CCC(=O)c3ccc(C)cc3C)o2)cc1OC`: the Activity with Gastric mucosa [1] turned out to be 5.12 nmol; with Mus musculus [4] it was 56.1%. For the same compound, the inhibition in vivo was found to be 58.7% in the data set with Rattus norvegicus [2] and 75.3% in the data set with Rattus norvegicus [5]. The UI in the data set on Rattus norvegicus [3] amounted to 1.12.

For the compound `Cc1ccc(C(=O)CCc2nnc(COc3cccc4ccccc34)o2)cc1`, the inhibition in vivo in the data set with Rattus norvegicus [2] is 24%; in the data set with Rattus norvegicus [5] it was 37%.

Turning to `COc1ccc(-c2nnc(CCC(=O)c3ccc(C)cc3)o2)cc1`, the Activity in the data set with Gastric mucosa [1] was found to be 3.15 nmol; with Mus musculus [4], 69.8%. The inhibition in vivo turned out to be 69.3% in the data set on Rattus norvegicus [2] and 89.5% with Rattus norvegicus [5]. Moreover, the UI with Rattus norvegicus [3] worked out at 0.7.

For `O=C(CCc1nnc(-c2ccccc2)o1)c1ccccc1`, the inhibition in vivo in the data set on Rattus norvegicus [2] stood at 18.7%; in the data set on Rattus norvegicus [5], 29.4%.

Regarding `O=C(CCc1nnc(-c2ccc(Cl)cc2)o1)c1ccccc1`, the Activity with Gastric mucosa [1] amounted to 5.32 nmol; with Mus musculus [4], 63%. The inhibition in vivo in the data set on Rattus norvegicus [2] stood at 42%; in the data set with Rattus norvegicus [5], 81.5%. The UI with Rattus norvegicus [3] stood at 1.12.

On to `Cc1ccc(C(=O)CCc2nnc(COc3ccc4ccccc4c3)o2)cc1`, for which the inhibition in vivo in the data set on Rattus norvegicus [2] stood at 24.7%; in the data set on Rattus norvegicus [5], 49.4%.

`Cc1ccc(C(=O)CCc2nnc(-c3ccc(Cl)cc3)o2)c(C)c1`: the Activity in the data set on Gastric mucosa [1] came out at 3.26 nmol; with Mus musculus [4] it was 60.42%. Moreover, the figures for the inhibition in vivo in the data set on Rattus norvegicus [2] and with Rattus norvegicus [5] were 53.3% and 72.6%, respectively. Moreover, the UI in the data set on Rattus norvegicus [3] stood at 0.71.

As for `Cc1ccc(C(=O)CCc2nnc(-c3ccccc3)o2)cc1`, the inhibition in vivo was determined as 33.3% in the data set with Rattus norvegicus [2] and 49.3% in the data set on Rattus norvegicus [5].

As for `CC(C)Cc1ccc(C(C)C(=O)O)cc1` (stereo unspecified) [IBUPROFEN], the inhibition in vivo at 20 mg/kg is 80.9% in the data set on Rattus norvegicus [6], 65.5% with Rattus norvegicus [8], 46.7% in the data set with Rattus norvegicus [9] and 90.1% in the data set with Rattus norvegicus [11]. For the same compound, the Activity in the data set with Gastric mucosa [7] is 7.51 nmol; with Mus musculus [12], 72.5%. The compound further came in with a UI in the data set on Rattus norvegicus [10] of 1.95.
